Measured values reported in ChEMBL document CHEMBL2346606, “Inhibitors of the TAM subfamily of tyrosine kinases: synthesis and biological evaluation” (Eur J Med Chem, 2013).

Legend:
[1] = test system: HT-29; assay: Growth inhibition of human HT-29 cells at 10 uM after 72 hrs by […] assay relative to control; type: functional; conditions: HT-29, 72 h, read-out: GI
Outline: (§1)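 HT29, MCF7 and PC-3 cells were grown in RPMI, plated, and treated 24 h later with compound in DMSO at 10^-5 M (DMSO controls, 1% final). After 72 h exposure, MTS reagent was added for 3 h at 37 °C and absorbance read at 490 nm. Proliferation inhibition = [1 − OD treated/OD control] × 100, triplicate experiments.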

[2] = Growth inhibition of African green monkey Vero cells at 10 uM after 72 hrs by […] assay relative to control; type: cell-based; conditions: chlorocebus sabaeus, read-out: GI
Outline: (§2)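 KB and Vero cells were grown in D-MEM with 10% FCS and antibiotics under 5% CO2, plated, then dosed 24 h later at 10^-5 M from DMSO (controls 1% DMSO). After 72 h, MTS was added for 3 h at 37 °C and A490 read. Inhibition = (1 − OD treated/OD control) × 100, in triplicate.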

[3] = test system: MCF7; assay: Growth inhibition of human MCF7 cells at 10 uM after 72 hrs by […] assay relative to control; type: functional; conditions: MCF7, 72 h, read-out: GI; outline: as §1
[4] = test system: PC-3; assay: Growth inhibition of human PC3 cells at 10 uM after 72 hrs by […] assay relative to control; type: functional; conditions: PC-3, 72 h, read-out: GI; outline: as §1
[5] = test system: KB; assay: Growth inhibition of human KB cells at 10 uM after 72 hrs by […] relative to control; type: functional; conditions: read-out: GI; outline: as §2

COc1ncccc1C(=O)Nc1cccc(-c2nc3c(Nc4cccc(C(F)(F)F)c4)ncnc3[nH]2)c1
< 10%: inhibition of growth at 10 µM [1] | inhibition at 72 h, 10 µM [2] | inhibition of growth at 10 µM [3] | inhibition of growth at 10 µM [4] | inhibition of growth at 10 µM [5]

Cc1cc(C(=O)Nc2cccc(-c3ncnc4[nH]cnc34)c2)ccc1Br
< 10%: inhibition of growth at 10 µM [1] | inhibition at 72 h, 10 µM [2] | inhibition of growth at 10 µM [3] | inhibition of growth at 10 µM [4] | inhibition of growth at 10 µM [5]

O=C(Nc1cccc(-c2ncnc3[nH]cnc23)c1)c1cccn(-c2ccc(F)cc2)c1=O
< 10%: inhibition of growth at 10 µM [1] | inhibition at 72 h, 10 µM [2] | inhibition of growth at 10 µM [3] | inhibition of growth at 10 µM [4] | inhibition of growth at 10 µM [5]

O=C(Nc1ccc(Oc2ncnc3[nH]cnc23)c(F)c1)c1ccccc1F
< 10%: inhibition of growth at 10 µM [1] | inhibition at 72 h, 10 µM [2] | inhibition of growth at 10 µM [3] | inhibition of growth at 10 µM [4] | inhibition of growth at 10 µM [5]

O=C(Nc1cccc(-c2nc3c(Nc4ccc(F)cc4)ncnc3[nH]2)c1)c1ccccc1F
< 10%: inhibition of growth at 10 µM [1] | inhibition at 72 h, 10 µM [2] | inhibition of growth at 10 µM [3] | inhibition of growth at 10 µM [4] | inhibition of growth at 10 µM [5]

COc1ccccc1C(=O)Nc1cccc(-c2ncnc3[nH]cnc23)c1
< 10%: inhibition of growth at 10 µM [1] | inhibition at 72 h, 10 µM [2] | inhibition of growth at 10 µM [3] | inhibition of growth at 10 µM [4] | inhibition of growth at 10 µM [5]

O=C(Nc1ccc(Nc2ncnc3[nH]cnc23)cc1)c1cccnc1F
< 10%: inhibition of growth at 10 µM [1] | inhibition at 72 h, 10 µM [2] | inhibition of growth at 10 µM [3] | inhibition of growth at 10 µM [4] | inhibition of growth at 10 µM [5]

COc1ccccc1C(=O)Nc1cccc(-c2nc3c(Nc4ccc(F)cc4)ncnc3[nH]2)c1
< 10%: inhibition of growth at 10 µM [1] | inhibition at 72 h, 10 µM [2] | inhibition of growth at 10 µM [3] | inhibition of growth at 10 µM [4] | inhibition of growth at 10 µM [5]

O=C(Nc1ccc(Nc2ncnc3[nH]cnc23)c(F)c1)c1cccn(-c2ccc(F)cc2)c1=O
< 10%: inhibition of growth at 10 µM [1] | inhibition at 72 h, 10 µM [2] | inhibition of growth at 10 µM [3] | inhibition of growth at 10 µM [4] | inhibition of growth at 10 µM [5]

COc1ncccc1C(=O)Nc1cccc(-c2ncnc3[nH]cnc23)c1
< 10%: inhibition of growth at 10 µM [1] | inhibition at 72 h, 10 µM [2] | inhibition of growth at 10 µM [3] | inhibition of growth at 10 µM [4] | inhibition of growth at 10 µM [5]

COc1ccccc1C(=O)Nc1ccc(Nc2ncnc3[nH]cnc23)c(F)c1
< 10%: inhibition of growth at 10 µM [1] | inhibition at 72 h, 10 µM [2] | inhibition of growth at 10 µM [3] | inhibition of growth at 10 µM [4] | inhibition of growth at 10 µM [5]

O=C(Nc1ccc(Nc2ncnc3[nH]cnc23)c(F)c1)c1cccn(-c2ccc(C(F)(F)F)cc2)c1=O
< 10%: inhibition of growth at 10 µM [1] | inhibition at 72 h, 10 µM [2] | inhibition of growth at 10 µM [3] | inhibition of growth at 10 µM [4] | inhibition of growth at 10 µM [5]

O=C(Nc1cccc(-c2ncnc3[nH]cnc23)c1)c1cccn(-c2cccc(F)c2)c1=O
< 10%: inhibition of growth at 10 µM [1] | inhibition at 72 h, 10 µM [2] | inhibition of growth at 10 µM [3] | inhibition of growth at 10 µM [4] | inhibition of growth at 10 µM [5]

COc1ccccc1C(=O)Nc1cccc(-c2nc3c(Nc4cccc(C(F)(F)F)c4)ncnc3[nH]2)c1
< 10%: inhibition of growth at 10 µM [1] | inhibition at 72 h, 10 µM [2] | inhibition of growth at 10 µM [3] | inhibition of growth at 10 µM [4] | inhibition of growth at 10 µM [5]

Cc1cc(C(=O)Nc2cccc(-c3nc4c(Nc5cccc(C(F)(F)F)c5)ncnc4[nH]3)c2)ccc1Br
< 10%: inhibition of growth at 10 µM [1] | inhibition at 72 h, 10 µM [2] | inhibition of growth at 10 µM [3] | inhibition of growth at 10 µM [4] | inhibition of growth at 10 µM [5]

O=C(Nc1ccc(Nc2ncnc3[nH]cnc23)cc1)c1cccn(-c2cccc(F)c2)c1=O
< 10%: inhibition of growth at 10 µM [1] | inhibition at 72 h, 10 µM [2] | inhibition of growth at 10 µM [3] | inhibition of growth at 10 µM [4] | inhibition of growth at 10 µM [5]
